Test results reported in PubChem BioAssay AID588754 (Broad Institute, 2011).
The source made the active and inactive calls.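 The calls were made as follows: active = fitted curve shows reduced dye-labelled HDL uptake, half-maximal concentration at most ten times top dose; inconclusive = flat curve with 30 to 70% inhibition, or unreliable fit; inactive = the rest.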

Target: Scavenger receptor class B member 1 (Mus musculus) (UniProt Q61009)
Experiment: inhibition of HDL lipid transfer via mSR-BI – ldlA[mSR-BI] CHO cells, powder samples, set 5, dose response (AID 588754)
Details: DiI-HDL uptake fluorescence, 3 h
In short: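 Detection: bottom-read DiI fluorescence after washing, ex 550/em 595 nm; Assay system: LDL receptor-deficient CHO ldlA cells overexpressing murine SR-BI; Medium: Ham's F12 with fatty acid-free BSA and HEPES; Schedule: 3 h exposure to compound plus DiI-HDL at 37 °C; Also added: DiI-labeled HDL at 10 µg/mL final.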

Chain of Scavenger receptor class B member 1 (Mus musculus) (Q61009 whole entry, looked up): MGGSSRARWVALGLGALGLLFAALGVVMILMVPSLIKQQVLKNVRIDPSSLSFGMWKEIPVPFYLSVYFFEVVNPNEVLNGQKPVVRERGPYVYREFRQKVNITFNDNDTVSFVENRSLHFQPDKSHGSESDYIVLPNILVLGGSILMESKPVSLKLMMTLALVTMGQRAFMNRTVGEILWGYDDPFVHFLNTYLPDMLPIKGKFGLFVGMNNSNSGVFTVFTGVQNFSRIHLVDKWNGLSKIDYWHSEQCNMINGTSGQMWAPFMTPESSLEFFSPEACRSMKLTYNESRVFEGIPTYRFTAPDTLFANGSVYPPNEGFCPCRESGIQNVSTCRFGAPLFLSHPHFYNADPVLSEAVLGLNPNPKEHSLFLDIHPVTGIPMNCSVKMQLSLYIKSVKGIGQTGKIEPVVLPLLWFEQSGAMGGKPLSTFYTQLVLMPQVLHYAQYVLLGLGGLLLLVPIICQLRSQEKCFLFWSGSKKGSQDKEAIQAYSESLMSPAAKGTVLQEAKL

AC50 [nM] | activity change, negative = inhibition (at 35 µM (top of the series)) | Structure (SMILES)
36.5 |  | COc1ccc(-c2nnn(CC(=O)N(CC(=O)NC3CCCC3)C3CCCCC3)n2)cc1OC
1610 |  | COc1ccc(-c2nnn(CC(=O)N(CC(=O)N(C)C3CCCC3)C3CCCCC3)n2)cc1OC
18.9 |  | C[C@H](C(=O)NC1CCCC1)N(C(=O)Cn1nnc(-c2ccc3c(c2)OCO3)n1)C1CCCCC1
25.8 |  | CCC(=O)N1CCc2cc(-c3csc(NC(=O)c4ccc(F)c(OC)c4)n3)ccc21
16.6 |  | CCCCCCC1CCC/C1=N\NC(N)=S (stereo not drawn)
2.28 |  | CCNC(=O)N1CCc2cc(-c3csc(NC(=O)c4cc(OC)cc(OC)c4)n3)ccc21
19.5 |  | COc1cc(OC)cc(C(=O)Nc2nc(-c3ccc4c(c3)CCN4C(=O)CN(C)C)cs2)c1
3620 |  | Cc1ccc2oc(-c3cccc(NC(=O)c4cc(-n5cnnc5)ccc4Cl)c3)nc2c1
5.98 |  | C[C@@H]1CN([C@H](C)CO)C(=O)c2cc(NC(=O)Cc3cn(C)c4ccccc34)ccc2O[C@H]1CN(C)S(=O)(=O)c1ccc(Cl)cc1
49.9 |  | CC(C(=O)NC1CCCC1)N(C(=O)Cn1nnc(-c2ccc3c(c2)OCO3)n1)C1CCCCC1 (stereo not drawn)
9200 |  | COc1ccc(-c2nnn(CC(=O)N(CC(=O)N3CCCCC3)C3CCCCC3)n2)cc1OC
89.3 |  | CCC(=O)n1ccc2cc(-c3csc(NC(=O)c4cc(OC)cc(OC)c4)n3)ccc21
65.2 |  | COc1ccc(-c2nnn(CC(=O)N(C3CCCCC3)C(C)C(=O)NC3CCCC3)n2)cc1OC (stereo not drawn)
60.2 |  | O=C(CN(C(=O)Cn1nnc(-c2ccc3c(c2)OCO3)n1)C1CCCCC1)NC1CCCC1
0.909 |  | COc1cc(OC)cc(C(=O)Nc2nc(-c3ccc4c(c3)CCN4C(=O)OC(C)(C)C)cs2)c1
29.4 |  | COc1ccc(-c2cc(CC(=O)N(C3CCCCC3)C(C)C(=O)NC3CCCC3)no2)cc1OC (stereo not drawn)
207 |  | COc1cc(OC)cc(C(=O)Nc2nc(-c3ccc4c(c3)CCN4C(C)=O)cs2)c1

AC50 [nM] | activity change, negative = inhibition (at 35 µM (top of the series)) | Structure (SMILES)
39 |  | COC(=O)N1CCc2cc(-c3csc(NC(=O)c4cc(OC)cc(OC)c4)n3)ccc21
21.1 |  | O=C(Nc1nc(-c2ccc3c(c2)CCN3)cs1)c1ccco1
2.76 |  | CCC(=O)N1CCc2cc(-c3csc(NC(=O)c4cc(OC)c(OC)c(OC)c4)n3)ccc21
148 |  | COc1ccc(-c2nc(CC(=O)N(C3CCCCC3)C(C)C(=O)NC3CCCC3)co2)cc1OC (stereo not drawn)
35 |  | CCC(=O)N1CCc2cc(-c3csc(NC(=O)c4cccc(OC)c4)n3)ccc21
2.81 |  | COCC(=O)N1CCc2cc(-c3csc(NC(=O)c4cc(OC)cc(OC)c4)n3)ccc21
372 |  | CCC(=O)N1CCc2cc(-c3csc(NCc4cc(OC)cc(OC)c4)n3)ccc21
10.3 |  | CCC(=O)N1CC(C)(C)c2cc(-c3csc(NC(=O)c4cc(OC)cc(OC)c4)n3)ccc21
42.6 |  | CCC(=O)N1CCc2cc(-c3csc(NC(=O)c4cc(OC)cc(OC)c4)n3)ccc21
 | inactive | COc1c(NC(=O)C(=O)c2ccc(OCCN3CCOCC3)c3ccccc23)cc(C(C)(C)C)cc1NS(C)(=O)=O
256 |  | CCC(=O)N1CCc2cc(-c3csc(NC(=O)c4cc5ccccc5o4)n3)ccc21
20.3 |  | CCC(=O)N1CC(C)(C)c2cc(-c3csc(NC(=O)c4ccco4)n3)ccc21
2270 |  | C[C@@H](C(=O)NC1CCCC1)N(C(=O)Cn1nnc(-c2ccc3c(c2)OCO3)n1)C1CCCCC1
26 |  | CC(=O)N1CCc2cc(-c3nc(NC(=O)c4cccc(OC(F)(F)F)c4)sc3C)ccc21
110 |  | CCC(=O)Nc1ccc(-c2csc(NC(=O)c3cccc(OC)c3)n2)cc1
266 |  | CCC(=O)N1CCc2cc(-c3csc(NC(=O)c4cccc(OC(F)(F)F)c4)n3)ccc21
